# From PubChem
# aDG glyco act: activators of alpha-DG glycosylation, primary screen, uHTS, Pro5-aDG cells, AlphaScreen; 360,000 tested, 0.22% active; alpha-DG glycosylation AlphaScreen (IIH6); 0% Pro5, 100% B10-LARGE cell signal; activation, % at 10 µM;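 active = activation of at least 8% versus controls, or a plate z-score of at least 8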;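 note: Pro5 are CHO cells carrying HIG-tagged alpha-DG that lacks glycosylation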
# UPR CHOP act: activators of apoptotic CHOP UPR arm, primary screen, cell-based, CHO-CHOP luciferase reporter, luminescence, uHTS. UPR activation; percent of tunicamycin response over DMSO baseline. activation, % at 10 µM. 330,000 tested, 0.34% active. AID 449763, 2010;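 active = at 10 µM dose, activation of 40% or more, normalized to positive control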
#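 Material: CHO-CHOP cells, stable luciferase reporter of PERK-eIF2a-CHOP signalling; quantity: 500 reporter cells seeded per well; buffer or medium: F12 medium containing 10% fetal bovine serum; compound: one dose, 10 µM in 0.5% DMSO; incubation: 6 h compound treatment, 37 °C; measured by: Steady-Glo luciferase luminescence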
# MPTP block: mitochondrial permeability transition pore inhibitors, primary screen, biochemical, isolated mouse mitochondria, absorbance | Ca2+ swelling absorbance, 30 min | inhibition, % at 10 µM | 360,000 tested, 1.4% active;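 active = inhibition of 50% or more, scaled per plate between neutral and stimulator controls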
# XBP1 UPR activ: activators of adaptive XBP1 UPR arm, primary screen, cell-based, CHO-XBP1 luciferase reporter, luminescence, uHTS; IRE1-XBP1 UPR activation; percent of tunicamycin response, DMSO as zero; 330,000 tested, 0.33% active; activation, % at 20 µM; AID 463104, 2010;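 active = versus positive control, 20 µM dose yields 30% or more activation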
#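 Assay system: CHO-XBP1 luciferase reporter cells; Schedule: 6 h treatment, 37 °C; Detection: glow luminescence from Steady-Glo reagent; Benchmarks: high control tunicamycin 10 µg/mL final, low control DMSO vehicle only.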
# CHOP inh: inhibitors of CHOP promoter induction, primary screen, cell-based, unfolded protein response, luciferase reporter; 220,000 tested, 3.8% active; CHO-K1 CHOP-promoter luciferase, tunicamycin-induced, 15-18 h; inhibition, % at 10 µM;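 active = compounds that reduced the stress-induced luciferase reporter signal by more than about 70% of percent inhibition, limit read from the data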
# GRIN3A LBD mod: binders of NR3A ligand-binding domain, primary screen, biophysical, differential scanning fluorimetry, uHTS | NR3A LBD differential scanning fluorimetry, Tm shift; 0% = protein alone, 100% = glycine-bound protein | 340,000 tested, 2.5% active | Tm shift relative to glycine control, % at 25 µM | Glutamate receptor ionotropic, NMDA 3A (GRIN3A) ligand-binding domain | AID 1259313, 2017;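 active = melting temperature shift of at least 10% of the positive control shift, at one fixed dose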
# aDG glyco conf: alpha-DG glycosylation enhancers, retest, confirmation, single concentration, Pro5-aDG cells | shares compounds with aDG glyco act | IIH6 AlphaLISA; scaled to LARGE-overexpressing B10 cells as 100% | activation, % at 10 µM (by protocol) | 600 tested, 17% active | AID 651671, 2012;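 active = activation of at least 7% in one or more replicates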;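 note: cells exposed to compound for two days before detection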
# Hits are given with their value; n = inactive; x = not tested or not shown. Sampled rows, rich in hits. Any-hit rate of the full collection: about 5.6%.
SMILES,aDG glyco act,UPR CHOP act,MPTP block,XBP1 UPR activ,CHOP inh,GRIN3A LBD mod,aDG glyco conf
Oc1cccc(C=NCc2ccccc2)c1,51,n,n,n,n,n,n
CN(C)c1ccc(C(=O)OCC(=O)Nc2ccc(S(N)(=O)=O)cc2)cc1,6.0,n,n,n,n,n,n
O=C(NC(=S)NCc1cccnc1)c1cc(Br)ccc1Cl,3.5,n,n,n,x,n,n
Cc1nc(-c2ccccn2)nc(N2CCOCC2)c1Cl,n,n,n,n,n,n,x
COC1=C/C(=C/c2c(N)n3cc(C)sc3nc2=O)C=CC1=O,n,n,n,n,n,n,x
CCNC(=O)c1cccc(NC(=O)c2cc(C3CC3)nc3c2cnn3C(C)C)c1,n,n,n,n,x,n,x
O=C(Nc1nnc(CSCc2ccc(F)cc2)s1)c1ccc([N+](=O)[O-])cc1,n,n,n,n,n,n,x
CN(CC(=O)Nc1ccccc1C(=O)NC1CC1)Cc1ccco1,4.2,n,n,n,x,n,n
CCOC(=O)N/N=C/c1c(C)nn(-c2cccc(C(F)(F)F)c2)c1Cl,n,n,n,n,n,n,x
Clc1ccc(Cc2noc(CN3CCN(c4ccccc4)CC3)n2)c(Cl)c1,n,n,n,n,n,n,x
O=C(COc1ccc2ccc(=O)oc2c1)N1CCN(C(=O)C2COc3ccccc3O2)CC1 (stereo unspecified),7.8,n,n,n,x,n,n
Cc1c(C(=O)N2CCC(C)CC2)oc2ccc3c(c12)C(O)CC1(CCCCC1)O3 (stereo unspecified),n,n,n,n,x,n,x
Cc1cc(C)n(CCNC(=O)[C@H]2O[C@@H](n3ccc(=O)[nH]c3=O)[C@H](O)[C@@H]2O)n1,21,x,n,x,x,x,n
CCS(=O)(=O)N1CCCC(C(=O)c2ccc(OC)cc2C)C1 (stereo unspecified),25,n,n,n,n,n,n
COc1cccc(CN(C)C(=O)c2cccc(S(=O)(=O)N3CCN(c4ccc(F)cc4)CC3)c2)c1OC,3.5,n,n,n,x,n,n
Cc1ccc(-n2c(SCC(N)=O)nnc2-c2ccco2)cc1,4.3,n,n,n,x,n,n
CC(=O)c1ccc(NC(=O)C2CCCC2)cc1,2.1,n,n,n,x,n,n
O=S(=O)(c1cccc2nsnc12)N1CCCCC1,n,n,n,n,x,n,x
O=C(COc1ccc(Cl)cc1)Nc1cccc(-c2ccc3nncn3n2)c1,3.5,n,n,n,n,n,n
CN1/C(=C\C(=O)c2ccco2)C(C)(C)c2ccccc21,4.3,n,n,n,n,n,n
c1ccc2cc(-c3cc4ccccn4c3)ccc2c1,5.2,n,n,n,n,n,n
CN(CC(=O)Nc1ccccc1Br)C(=O)c1cc2c(s1)CCCCC2,n,n,n,n,x,n,x
CSc1nc(Cl)c(C#N)c(-c2ccc(C)cc2)n1,n,n,n,n,n,n,x
CCN(C(=S)Nc1cccc(C)c1)c1ccccc1,n,n,n,n,n,n,x
CSC1=C(C#N)C2(CCCC2)C(C#N)=C(N)N1,x,n,x,n,x,x,x
SMILES,aDG glyco act,UPR CHOP act,MPTP block,XBP1 UPR activ,CHOP inh,GRIN3A LBD mod,aDG glyco conf
N/C(=N\OC(=O)COc1ccc(Br)cc1Cl)c1ccccn1,14,n,n,n,n,n,n
CC(C)OC(=O)NCCOC(=O)Nc1ccccc1Cl,n,n,n,n,n,n,x
CC(C)(C)c1ccc(-c2cc(N)n[nH]2)cc1,9.7,n,n,n,91,n,n
Cc1coc2c1C(=O)C(=O)c1c-2ccc2c1CCCC2(C)C,n,n,n,n,n,n,x
CCCCN1CCc2c1nc1ccc(Br)cc1c2N,3.6,n,n,n,n,n,7.8
O=C(CNC(=O)c1cccc(F)c1)N/N=C/c1ccc([N+](=O)[O-])s1,11,n,n,n,n,n,n
CCN(CC)c1ccc(/C=C2/C(=O)N(c3ccc([N+](=O)[O-])cc3)N=C2N2CCOCC2)cc1,x,n,x,n,n,x,x
Nc1nc(-c2ccccn2)nc(N)c1Cc1c(F)cccc1Cl,8.0,n,n,n,71,n,n
COc1ccc(S(=O)(=O)N2CCCCC2)cc1NC(=O)CCNC(=O)c1ccco1,n,n,n,n,x,n,x
NC(c1csc(Nc2cc(Oc3ccccc3)ncn2)n1)C1CCCCC1 (stereo unspecified),9.7,x,n,x,x,x,11
O=C(CSc1nc2ccccc2s1)CSc1nc2ccccc2s1,6.8,n,n,n,n,n,n
c1ccc(-c2nc(N3CCOCC3)c3ccccc3n2)nc1,7.0,n,n,n,n,n,n
Cc1ccc(CNC(=O)CN(C(=O)C2(C)CC(=O)N=C3C=CC=CN32)c2cccc(C)c2C)cc1 (stereo unspecified),2.6,n,n,n,x,n,n
CCCc1nc2ccccc2c(=O)n1NC(=O)c1c(O)c2cccc3c2n(c1=O)CCC3,n,n,n,n,n,n,x
C=CCNC(=O)COc1cc(C)cc(C)c1C,n,n,n,n,n,n,x
CCCCN(CC)CCCNC(=S)Nc1ccc2nc3n(c(=O)c2c1)CCCCC3,n,n,n,n,n,n,x
CCOC(=O)c1c(NC(=O)Cn2nnc3ccccc32)sc2c1CCC(C)C2 (stereo unspecified),n,n,n,n,n,n,x
Nc1nnc(-c2ccc([N+](=O)[O-])o2)s1,7.9,x,n,x,x,n,4.0
O=C(NCCCn1ccnc1)c1ccc(S(=O)(=O)N2CCOCC2)cc1,n,n,n,n,n,n,x
COc1ccccc1C(=O)Nc1ccc2c(c1)CCCN2C(=O)c1ccccc1,9.6,n,n,n,x,n,n
CN1CCN(c2ncnc3c2ncn3[C@H]2CN(Cc3ccc(-c4ccccc4)cc3)C[C@@H](CO)O2)CC1,9.6,x,n,x,x,x,9.8
Cc1cc(NC(=O)CSc2c3c(nc4ccccc24)CCC3)no1,8.2,n,n,n,n,n,n
Cc1ccccc1Nc1nc(N)nc(COC(=O)c2ccco2)n1,3.8,n,n,n,x,n,n
CCc1nc2ccc(C(=O)NC3CCN(Cc4ccccc4)CC3)cn2c1N(C)Cc1cc2ccccc2s1,6.4,x,n,x,x,x,11
